From PubChem
KCNK3 inh: human KCNK3 channel inhibition, primary screen; B-score at 10 µM; CHO-KCNK3 thallium flux, FluxOR fluorescence; hits give low values; actives 0.84% (n = 340,000); O14649; AID 602410;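 active = B-score under library mean minus 4 SD, starting fluorescence ratio at most library mean plus 5 SD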;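 note: more negative B-score means stronger inhibition of thallium flux through KCNK3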
hERG rescue: hERG (human) protection from proarrhythmic block; Q12809; actives 0.51% (n = 310,000); CHO-hERG, FluxOR thallium flux, dofetilide IC70 present; activation (rescue from dofetilide block), less the hit threshold, % at 10 µM;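 active = activation above the mean of controls blocked by dofetilide plus 5 SD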;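 note: thallium influx through hERG after potassium depolarization seen as dye fluorescence rise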
KCNQ1 pot: human KCNQ1 channel potentiation or activation; actives 0.35% (n = 310,000); CHO-K1 KCNQ1, thallium flux FluxOR fluorescence; hits give high values; AID 2648; P51787; B-score at 10 µM;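 active = fluorescence ratio B-score, a plate-corrected score, at least three library SD, with initial intensity B-score within 5 SD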
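Assay system: stable KCNQ1 CHO-K1 line; medium: assay buffer, equal DMSO in all wells; timing: 90 min dye loading and 20 min compound exposure, both at room temperature; technique: kinetic FluxOR thallium fluorescence, 10-s 1-Hz baseline, 110-s post-stimulus read; read-out basis: B score of baseline-normalized fluorescence ratio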
KCNQ1 block: human KCNQ1 channel inhibition; CHO-K1 KCNQ1, FluxOR thallium flux fluorescence; hits give high values; B-score at 10 µM; actives 1.3% (n = 310,000); AID 2642;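 active = compounds whose thallium flux B-score, printed positive for inhibition, exceeds three library SD while starting fluorescence stays within three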;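 note: channel opened by potassium depolarization with thallium stimulus after 20 min compound exposure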
KCNK9 block: blocks the human KCNK9 two-pore domain potassium channel. Q9NPC2. actives 1.2% (n = 310,000). HEK293 KCNK9, FluxOR thallium flux fluorescence; hits give low values. B-score at 10 µM. AID 488922;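 active = ratio B-score over 3 SD below the library mean, with starting fluorescence within 5 SD of its mean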;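 note: negative B-score means less thallium flux so channel inhibition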
Kir21 inh: blocks the mouse Kir2.1 inward-rectifier potassium channel. HEK293-Kir2.1, FluxOR thallium flux fluorescence; hits give low values. actives 0.85% (n = 310,000). AID 1672. P35561. B-score at 10 µM;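 active = fluorescence ratio B-score at or below minus 3 SD of library scores, with starting-brightness B-score within 2 SD, cut at about -4.2 in these data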;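 note: channel flux triggered by added potassium and thallium sulfate stimulus; B-score of peak minus minimum fluorescence over baseline after thallium stimulus; more negative B-score means stronger Kir2.1 block with less thallium influx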
Target sequence (P35561 whole entry, looked up): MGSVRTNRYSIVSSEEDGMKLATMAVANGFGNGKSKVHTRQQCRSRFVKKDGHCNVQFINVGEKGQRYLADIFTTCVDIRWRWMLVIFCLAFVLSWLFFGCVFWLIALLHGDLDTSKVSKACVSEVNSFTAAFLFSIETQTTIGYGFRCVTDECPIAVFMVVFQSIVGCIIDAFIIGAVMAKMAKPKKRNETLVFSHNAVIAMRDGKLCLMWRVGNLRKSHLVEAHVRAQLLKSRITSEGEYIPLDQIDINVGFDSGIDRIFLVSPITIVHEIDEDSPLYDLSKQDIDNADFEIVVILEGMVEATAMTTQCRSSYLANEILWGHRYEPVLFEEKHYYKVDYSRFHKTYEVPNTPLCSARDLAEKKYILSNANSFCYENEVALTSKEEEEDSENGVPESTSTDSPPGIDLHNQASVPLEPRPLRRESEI
KCNK9 block conf: human KCNK9 inhibitor confirmation; shares compounds with KCNK9 block; inhibition, % at 10 µM; AID 492992; HEK293 KCNK9 cells, FluxOR thallium flux fluorescence; actives 43% (n = 4,900);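 active = thallium signal inhibited by more than 5 SD of the compound-free buffer control wells, on both duplicate plates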;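 note: 0% = assay buffer control wells without compound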
Kir2-1 spec: tests whether KCNK9 modulators also affect mouse Kir2.1; shares compounds with KCNK9 block; AID 492993; actives 4% (n = 4,900); Kir2.1 cells, FluxOR thallium flux fluorescence; inhibition, % at 10 µM;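 active = thallium signal drop more than 5 SD beyond the mean of the no-compound control wells, seen in both duplicate plates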;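 note: signal is fluorescence rise after thallium addition divided by baseline fluorescence; plate controls were assay buffer only for no effect and full block by chlorpromazine control for full effect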
HEK293 Tl ctr: non-induced cell nonspecific activity of KCNK9 modulators; inhibition, % at 10 µM; actives 40% (n = 4,900); shares compounds with KCNK9 block; non-induced KCNK9-HEK293, FluxOR thallium flux; AID 492997;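 active = thallium signal drop beyond 5 SD of the untreated control mean, on both duplicate plates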;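 note: plate controls were buffer only IC0 wells for no effect and SID17386958 at its maximal inhibitory level for full effect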
The depositor's hits bear a star. In the library only some 3.7% were active in any assay of this set; here they are far more common.

CC1CCN(CCc2nc3cc(NC(=O)COc4ccccc4)ccc3n2C)CC1 was read as KCNK3 inh inactive, hERG rescue -7, KCNQ1 pot inactive, KCNQ1 block inactive, KCNK9 block inactive and Kir21 inh -0.89.
`Oc1ccc(N=Nc2ccc3c(c2)OCCO3)c2cccnc12` gave KCNK3 inh inactive, hERG rescue -10, KCNQ1 pot 55*, KCNQ1 block inactive, KCNK9 block inactive, Kir21 inh -1.1, KCNK9 block conf inactive, Kir2-1 spec inactive and HEK293 Tl ctr inactive.
Screening O=Cc1cc(Cl)ccc1OCCN1CCC(Cc2ccccc2)CC1 returned KCNK3 inh inactive, hERG rescue -26, KCNQ1 pot inactive, KCNQ1 block inactive, KCNK9 block inactive, Kir21 inh -4.8*, KCNK9 block conf inactive, Kir2-1 spec inactive and HEK293 Tl ctr inactive.
CC(C)(C)C(=O)Nc1sc(-c2ccccc2)cc1C(=O)O was read as KCNK3 inh inactive, hERG rescue -9, KCNQ1 pot inactive, KCNQ1 block inactive, KCNK9 block inactive and Kir21 inh -0.35.
CC12COC3(C(=O)Nc4ccc5ccccc5c4)CC1CCC32C (centres undefined) was read as KCNK3 inh inactive, hERG rescue -1, KCNQ1 pot inactive, KCNQ1 block inactive, KCNK9 block inactive, Kir21 inh 0.6, KCNK9 block conf inactive, Kir2-1 spec inactive and HEK293 Tl ctr inactive.
Cc1ccc(/C=N/N2CCN(C3c4ccccc4-c4ccccc43)CC2)s1 was read as KCNK3 inh inactive, hERG rescue -5, KCNQ1 pot inactive, KCNQ1 block inactive, KCNK9 block inactive, Kir21 inh -0.62, KCNK9 block conf inactive, Kir2-1 spec inactive and HEK293 Tl ctr inactive.
Screening O=C(COC(=O)c1ccccc1[N+](=O)[O-])c1ccc2c(c1)OCO2 returned KCNK3 inh inactive, hERG rescue -14, KCNQ1 pot inactive, KCNQ1 block inactive, KCNK9 block inactive and Kir21 inh -0.1.
Screening Clc1cccc(N2CCN(Cc3nc(-c4ccccc4)no3)CC2)c1 returned KCNK3 inh inactive, hERG rescue -7, KCNQ1 pot inactive, KCNQ1 block inactive, KCNK9 block inactive, Kir21 inh -0.04, KCNK9 block conf inactive, Kir2-1 spec inactive and HEK293 Tl ctr inactive.
For O=C(CC(Nc1ccccc1Cl)C(=O)OCC(=O)c1cccs1)c1ccccc1 (centres undefined) the results were KCNK3 inh inactive, hERG rescue -10, KCNQ1 pot inactive, KCNQ1 block inactive, KCNK9 block -9.4*, Kir21 inh -1.5, KCNK9 block conf 42%*, Kir2-1 spec inactive and HEK293 Tl ctr 28%*.
Screening Clc1cccc(CN2CCN(Cc3nc(CCc4ccccc4)no3)CC2)c1 returned KCNK3 inh inactive, hERG rescue -6, KCNQ1 pot inactive, KCNQ1 block inactive, KCNK9 block inactive, Kir21 inh 1.7, KCNK9 block conf inactive, Kir2-1 spec inactive and HEK293 Tl ctr inactive.
Fc1cccc(-c2cc3nc4c(c(NCc5ccco5)n3n2)CCCC4)c1 was read as KCNK3 inh inactive, hERG rescue -14, KCNQ1 pot inactive, KCNQ1 block inactive, KCNK9 block -10*, Kir21 inh 0.4, KCNK9 block conf 37%*, Kir2-1 spec inactive and HEK293 Tl ctr 32%*.
Screening COc1ccc2nc(NC(=O)c3sc4nc(C)cc(C)c4c3N)sc2c1 returned KCNK3 inh inactive, hERG rescue -14, KCNQ1 pot inactive, KCNQ1 block inactive, KCNK9 block inactive and Kir21 inh -0.99.
